Experimental data from ChEMBL document CHEMBL4680124, “2-Styryl-4-aminoquinazoline derivatives as potent DNA-cleavage, p53-activation and in vivo effective anticancer agents” (Eur J Med Chem, 2020).
Active and inactive are the calls of the source. The calls are words filed in the database; no cut-off is given here.

How the values were obtained:
[1] = test system: MGC-803; experiment: Induction of apoptosis in human MGC-803 cells assessed as necrotic cells at 0.5 uM measured after 24 hrs by Annexin-V/propidium iodide staining-based flow cytometric analysis (Rvb =6.05%)
[2] = test system: A549; experiment: Cytotoxicity against human A549 cells expressing wild type p53 assessed as reduction in cell viability preincubated for 48 hrs and measured after 4 hrs by MTT assay; format: functional, cell-based
[3] = test system: MGC-803; experiment: Induction of ROS generation in human MGC-803 cells assessed as intracellular ROS level at 0 to 2.5 uM after 24 hrs by DCFH-DA staining-based flow cytometric analysis; format: functional, cell-based; details: dose 0-2.5 µM
Method in brief: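 MGC-803 cells treated at 0.5, 1.0 or 2.5 µM for 24 h, harvested, washed in cold PBS and loaded with DCFH-DA at 37 °C for 30 min in the dark. Washed three times in PBS; fluorescence read by flow cytometry. Representative of three experiments.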

[4] = test system: L02; experiment: Cytotoxicity against human HL-7702 cells expressing wild type p53 assessed as reduction in cell viability preincubated for 48 hrs and measured after 4 hrs by MTT assay; format: functional, cell-based
[5] = test system: MGC-803; experiment: Induction of apoptosis in human MGC-803 cells assessed as viable cells at 0.5 uM measured after 24 hrs by Annexin-V/propidium iodide staining-based flow cytometric analysis (Rvb =92.2 %); details: MGC-803, 24 h
[6] = test system: MGC-803; experiment: Induction of apoptosis in human MGC-803 cells assessed as activation of caspase 3 at 2.5 uM incubated for 24 hrs by flow cytometric analysis (reference value: 1.47%); format: functional
[7] = test system: MGC-803; experiment: Induction of apoptosis in human MGC-803 cells assessed as early apoptotic cells at 0.5 uM measured after 24 hrs by Annexin-V/propidium iodide staining-based flow cytometric analysis (Rvb =0.84%)
[8] = test system: MGC-803; experiment: Induction of apoptosis in human MGC-803 cells assessed as increase in p21 protein expression upto 2.5 uM incubated for 24 hrs by Western blot analysis; format: functional, cell-based; details: dose microM <=2.5, time 24.0 hrs
Method in brief: (§1)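 MGC-803 cells (2×10^6) cultured overnight, then exposed 24 h to 0.5, 1.0 or 2.5 μM, or 5.0 μM for the reference agent. Lysates were resolved by SDS-PAGE, transferred to PVDF and probed with primary antibodies. Detection used AP-linked anti-rabbit IgG and ECL. β-actin served as loading control.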

[9] = test system: MGC-803; experiment: Induction of apoptosis in human MGC-803 cells assessed as nuclear fragmentation incubated at 0.5 to 2.5 uM for 24 hrs by Hoechst 33258 staining based analysis; format: functional, cell-based; details: dose 0.5-2.5 µM
Method in brief: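 Cells in six-well plates were treated for the indicated time, then fixed 10 min in 4% paraformaldehyde and washed twice in PBS. Nuclei were stained 5 min with Hoechst 33258, washed twice in PBS and examined by fluorescence microscopy.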

[10] = test system: DNA; experiment: Binding affinity to Escherichia coli pBR322 DNA assessed as intercalation upto 100 uM by agarose gel electrophoresis assay; format: nucleic-acid assay; details: dose microM <=100
Method in brief: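 pBR322 plasmid DNA incubated with compound at 50, 100 or 200 µM for 3 h in TAE buffer. Reaction stopped with loading buffer. Run on 1% agarose gel, stained with ethidium bromide, imaged under UV transillumination. Lane controls: DNA with 1% DMSO (negative), DNA with EB (positive).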

[11] = test system: MGC-803; experiment: Induction of intracellular Ca+ level in human MGC-803 cells at 0 to 2.5 uM after 24 hrs by fluo-3 AM dye based flow cytometric analysis; format: functional, cell-based; details: dose 0-2.5 µM
Method in brief: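 MGC-803 cells in six-well plates exposed 24 h to 0.5, 1.0 or 2.5 μM. Cells were harvested, washed in cold PBS and loaded with Fluo-3 AM for 30 min at 37 in the dark. After three PBS washes, intracellular Ca2+ fluorescence was read by flow cytometry. Three independent experiments.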

[12] = test system: MGC-803; experiment: Cell cycle arrest in human MGC-803 cells assessed as accumulation at G2/M phase at 0.25 uM after 48 hrs by propidium iodide staining-based flow cytometric analysis (reference value: 7.94%); format: functional
[13] = test system: MGC-803; experiment: Induction of apoptosis in human MGC-803 cells assessed as increase in Bim expression at 0.5 to 2.5 uM measured after 24 hrs by Western blot analysis; format: functional, cell-based; details: dose 0.5-2.5 µM
Method in brief: as §1

[14] = test system: MGC-803; experiment: Cell cycle arrest in human MGC-803 cells assessed as accumulation at G2/M phase at 0.125 uM after 48 hrs by propidium iodide staining-based flow cytometric analysis (reference value: 7.94%); format: functional
[15] = test system: MGC-803; experiment: Induction of apoptosis in human MGC-803 cells assessed as increase in Bak expression at 0.5 to 2.5 uM measured after 24 hrs by Western blot analysis; details: dose 0.5-2.5 µM
[16] = Induction of mitochondria membrane potential loss in human MGC-803 cells assessed as increase in green fluorescence at 1 uM incubated 24 hrs by JC-1 probe based flow cytometry analysis (reference value: 4.67%); format: functional
[17] = test system: Calf thymus DNA; experiment: Binding affinity to calf thymus DNA assessed as quenching in emission band measured at 0.5:1 to 5:1 compound to EB ratio by ethidium bromide competitive displacement assay; details: Bos taurus
Method in brief: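 Competitive displacement using EB (10 µM) with ct-DNA (20 µM) in Tris-HCl, pH 7.4, 25 °C. Compound added stepwise from 10 to 100 µM; 5 min equilibration after each addition, then fluorescence emission recorded (slits 5 nm). Quenching constant from the Stern–Volmer equation.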

[18] = test system: MGC-803; experiment: Induction of DNA damage in human MGC-803 cells assessed as increase in gamma H2AX at 2.5 uM measured after 24 hrs by Western blot analysis; format: functional, cell-based
Method in brief: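 MGC-803 cells (2×10^6) plated overnight, then treated for 24 h at 0.5, 1.0 or 2.5 µM (test agent) or 5.0 µM (comparator). Whole-cell lysates separated by SDS-PAGE, transferred to PVDF and probed with primary antibodies. AP-linked anti-rabbit IgG, ECL detection, β-actin loading control. Representative of three experiments.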

[19] = test system: MGC-803; experiment: Induction of apoptosis in human MGC-803 cells assessed as necrotic cells at 2.5 uM measured after 24 hrs by Annexin-V/propidium iodide staining-based flow cytometric analysis (Rvb =6.05%)
[20] = test system: MGC-803; experiment: Antitumor activity against human MGC-803 cells xenografted in BALB/C nude mouse assessed as tumor growth inhibition at 10 mg/kg, ip administered every 2 days and measured 3 times per week; format: functional, organism-based; details: time 2.0 day
Method in brief: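 Male BALB/c nude mice, 6 weeks old, given 5×10^6 MGC-803 cells s.c. in the flank. When tumors reached about 80 mm3, mice were randomized (n = 6/group) and dosed i.p. every 2 days. Vehicle was 5% DMSO in saline. Drug solutions were 1.0 or 2.0 mg/mL (DMSO/saline). Tumor length and width plus body weight were measured three times weekly; volume = lw²/2. Mean ± SD.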

[21] = test system: MGC-803; experiment: Cell cycle arrest in human MGC-803 cells assessed as accumulation at S phase at 0.125 uM after 48 hrs by propidium iodide staining-based flow cytometric analysis (reference value: 45.1 %); format: functional

**Q.** Which Activity [1] does the source give for NCCCCNc1nc(/C=C/c2ccc([N+](=O)[O-])cc2)nc2ccccc12 here?
**A.** 8.13%

**Q.** And the IC50 [2]?
**A.** 5.48 µM

**Q.** And the Activity [3]?
**A.** Active

**Q.** And the IC50 [4]?
**A.** 7.46 µM

**Q.** And the viability at 0.5 µM [5]?
**A.** 71%

**Q.** And the Activity [6]?
**A.** 22.98%

**Q.** And the Activity [7]?
**A.** 14%

**Q.** What about the Activity [8] of the same compound?
**A.** Active

**Q.** And the Activity [9]?
**A.** Active

**Q.** What about the Activity [10] of the same compound?
**A.** Active

**Q.** And the Activity [11]?
**A.** Active

**Q.** And the Activity [12]?
**A.** 55.43%

**Q.** What about the Activity [13] of the same compound?
**A.** Active

**Q.** And the Activity [14]?
**A.** 18.16%

**Q.** What about the Activity [15] of the same compound?
**A.** inactive

**Q.** And the Activity [16]?
**A.** 13.9%

**Q.** And the Activity [17]?
**A.** Active

**Q.** And the Activity [18]?
**A.** Active

**Q.** And the Activity [19]?
**A.** 1.27%

**Q.** And the Activity [20]?
**A.** Active

**Q.** What about the Activity [21] of the same compound?
**A.** 46.45%
